According to ChEMBL document CHEMBL4680114, “Optimization of Potent and Selective Ataxia Telangiectasia-Mutated Inhibitors Suitable for a Proof-of-Concept Study in Huntington's Disease Models” (J Med Chem, 2019):
Values after ≈ are worked out from the molar mass of the structure shown.

Columns and labels:
[1] = Kinetic solubility in pH 7.4 PBS buffer by LC-UV assay; assay type: physicochemical; settings: read-out: Kinetic_solubility
How it was run: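 Compound from a 10 mM DMSO stock diluted to a nominal 200 µM in 0.1 M potassium phosphate/0.8% NaCl pH 7.4 (2% DMSO final), n=2. Shaken 2 h at room temperature, then filtered. Filtrate quantified by LC-UV against 200 µM and 10 µM DMSO standards, with MS peak confirmation.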

[2] = AUC/dose in C57BL/6J mouse brain at 3 mg/kg, iv administered as single dose by LC-MS/MS analysis; assay type: ADME, organism-based; settings: in vivo
How it was run: (§1)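 Male C57BL/6 mice, single intravenous dose as solution in 10:50:40 DMSO:PEG400:H2O (5 mL/kg). Plasma by cardiac puncture and brain collected at set times, n=3 per time point. LC-MS/MS quantitation with diclofenac IS. Composite non-compartmental parameters from mean concentrations; C0 back-extrapolated from first two points; kel from at least last three concentrations; AUC dose-normalized.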

[3] = Ratio of AUC/dose in brain to plasma of C57BL/6J mouse at 3 mg/kg, iv administered as single dose by LC-MS/MS analysis; assay type: ADME, organism-based; settings: brain and plasma, read-out: BPR
How it was run: (§2)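 Male mice given a single iv dose of 3 mg/kg in 10:50:40 DMSO:PEG400:H2O (5 mL/kg). Plasma (cardiac puncture) and brain collected, n=3 per time point, and measured by LC-MS/MS. Non-compartmental parameters from mean concentrations, with C0 back-extrapolated; AUC by linear trapezoidal method, dose-normalised.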

[4] = AUC/dose in C57BL/6J mouse plasma at 3 mg/kg, iv administered as single dose by LC-MS/MS analysis; assay type: ADME, organism-based; settings: in vivo; how it was run: as §1
[5] = Volume of distribution at steady state in C57BL/6J mouse at 3 mg/kg, iv administered as single dose by LC-MS/MS analysis; assay type: ADME, organism-based; settings: in vivo, read-out: Vdss; how it was run: as §2
[6] = Unbound brain-to-plasma concentration ratio in C57BL/6J mouse at 3 mg/kg, iv administered as single dose by LC-MS/MS analysis; assay type: ADME, organism-based; settings: brain and plasma, read-out: K(p,uu,brain)
[7] = Distribution coefficient, logD of compound at pH 7.4; assay type: physicochemical; settings: octanol/water

## CN1CC[C@@H](Oc2ccc3c(c2)Cc2cccc(-c4cc(=O)cc(N5CCOCC5)o4)c2S3)C1
[1]
  solubility kinetic: 84 µg/mL (≈ 176 µM)

## C[C@@H](CN1CCCC12COC2)Oc1ccc2c(c1)Cc1cccc(-c3cc(=O)cc(N4CCOCC4)o3)c1S2
[1]
  solubility kinetic: 21 µg/mL (≈ 38.4 µM)

## COC[C@H]1c2cc(OC)ccc2Sc2c(-c3cc(=O)cc(N4CCOCC4)o3)cccc21
[2]
  AUC/dose: 430 nM·kg·h/mg
[3]
  Kp: 0.4
[1]
  solubility kinetic: 67 µg/mL (≈ 148 µM)
[4]
  AUC/dose: 960 nM·kg·h/mg
[5]
  Vd: 3 L/kg
[6]
  Kp uu: 0.18

## COc1ccc2c(c1)C1(CCOCC1)c1cccc(-c3cc(=O)cc(N4CCOCC4)o3)c1S2
[2]
  AUC/dose: 700 nM·kg·h/mg
[3]
  Kp: 0.5
[1]
  solubility kinetic: 33 µg/mL (≈ 69.1 µM)
[4]
  AUC/dose: 1500 nM·kg·h/mg
[5]
  Vd: 3 L/kg
[6]
  Kp uu: 0.12

## C[C@@H]1CN([C@H](C)COc2ccc3c(c2)Cc2cccc(-c4cc(=O)cc(N5CCOCC5)o4)c2S3)C[C@H](C)O1
[1]
  solubility kinetic: 24 µg/mL (≈ 43.7 µM)

## COC[C@@H]1c2cc(OC)ccc2Sc2c(-c3cc(=O)cc(N4CCOCC4)o3)cccc21
[1]
  solubility kinetic: 64 µg/mL (≈ 142 µM)

## O=c1cc(-c2cccc3c2Sc2ccc(O[C@@H]4CCN(CC(F)F)C4)cc2C3)oc(N2CCOCC2)c1
[2]
  AUC/dose: 380 nM·kg·h/mg
[3]
  Kp: 0.2
[1]
  solubility kinetic: 7 µg/mL (≈ 13.3 µM)
[4]
  AUC/dose: 1600 nM·kg·h/mg
[5]
  Vd: 2.6 L/kg
[6]
  Kp uu: 0.05

## CN1CCN(CCOc2ccc3c(c2)Cc2cccc(-c4cc(=O)cc(N5CCOCC5)o4)c2S3)CC1
[1]
  solubility kinetic: 92 µg/mL (≈ 177 µM)

## CC(=O)N(C)c1ccc2c(c1)Cc1cccc(-c3cc(=O)cc(N4CCOCC4)o3)c1S2
[1]
  solubility kinetic: 77 µg/mL (≈ 172 µM)

## C[C@H](CN1CCOCC1)Oc1ccc2c(c1)Cc1cccc(-c3cc(=O)cc(N4CCOCC4)o3)c1S2
[1]
  solubility kinetic: 49 µg/mL (≈ 94.1 µM)

## COc1ccc2c(c1)C(C)(C)c1cccc(-c3cc(=O)cc(N4CCOCC4)o3)c1S2
[1]
  solubility kinetic: 5 µg/mL (≈ 11.5 µM)

## O=c1cc(-c2cccc3c2Sc2ccc(OC4CCOCC4)cc2C3)oc(N2CCOCC2)c1
[1]
  solubility kinetic: 10 µg/mL (≈ 20.9 µM)

## C[C@H](COc1ccc2c(c1)Cc1cccc(-c3cc(=O)cc(N4CCOCC4)o3)c1S2)N1CCOCC1
[1]
  solubility kinetic: 13 µg/mL (≈ 25 µM)

## CO[C@@H](C)COc1ccc2c(c1)Cc1cccc(-c3cc(=O)cc(N4CCOCC4)o3)c1S2
[1]
  solubility kinetic: 14 µg/mL (≈ 30.1 µM)

## O=c1cc(-c2cccc3c2Sc2ccc(OCCN4C[C@H]5C[C@@H]4CO5)cc2C3)oc(N2CCOCC2)c1 (relative stereo)
[1]
  solubility kinetic: 82 µg/mL (≈ 158 µM)

## O=c1cc(-c2cccc3c2Sc2ccc(OCC4CCOCC4)cc2C3)oc(N2CCOCC2)c1
[1]
  solubility kinetic: < 2 µg/mL

## O=c1cc(-c2cccc3c2Sc2ccc(OCCN4CCCC45CCOC5)cc2C3)oc(N2CCOCC2)c1 (stereo not given)
[1]
  solubility kinetic: 47 µg/mL (≈ 86 µM)

## C[C@@H](CN1CCOC2(CC2)C1)Oc1ccc2c(c1)Cc1cccc(-c3cc(=O)cc(N4CCOCC4)o3)c1S2
[1]
  solubility kinetic: 26 µg/mL (≈ 47.6 µM)

## COC[C@@H](C)Oc1ccc2c(c1)Cc1cccc(-c3cc(=O)cc(N4CCOCC4)o3)c1S2
[2]
  AUC/dose: 680 nM·kg·h/mg
[3]
  Kp: 0.4
[1]
  solubility kinetic: 22 µg/mL (≈ 47.3 µM)
[4]
  AUC/dose: 1600 nM·kg·h/mg
[5]
  Vd: 1.9 L/kg
[6]
  Kp uu: 0.14

## CCN1CC(Oc2ccc3c(c2)Cc2cccc(-c4cc(=O)cc(N5CCOCC5)o4)c2S3)C1
[1]
  solubility kinetic: 89 µg/mL (≈ 187 µM)

## O=c1cc(-c2cccc3c2Sc2ccc(OCCN4CCC(F)(F)C4)cc2C3)oc(N2CCOCC2)c1
[1]
  solubility kinetic: 3 µg/mL (≈ 5.7 µM)

## O=c1cc(-c2cccc3c2Sc2ccc(OC4CN(CC(F)F)C4)cc2C3)oc(N2CCOCC2)c1
[1]
  solubility kinetic: 12 µg/mL (≈ 23.4 µM)

## CC(=O)Nc1ccc2c(c1)Cc1cccc(-c3cc(=O)cc(N4CCOCC4)o3)c1S2
[1]
  solubility kinetic: 34 µg/mL (≈ 78.2 µM)

## CC1(CNc2ccc3c(c2)Cc2cccc(-c4cc(=O)cc(N5CCOCC5)o4)c2S3)COC1
[1]
  solubility kinetic: 14 µg/mL (≈ 29.4 µM)

## C[C@@H]1CN(C[C@H](C)Oc2ccc3c(c2)Cc2cccc(-c4cc(=O)cc(N5CCOCC5)o4)c2S3)C[C@H](C)O1
[1]
  solubility kinetic: 27 µg/mL (≈ 49.2 µM)

## C[C@@H](CN1C[C@H]2C[C@@H]1CO2)Oc1ccc2c(c1)Cc1cccc(-c3cc(=O)cc(N4CCOCC4)o3)c1S2
[1]
  solubility kinetic: 89 µg/mL (≈ 167 µM)

## C[C@@H]1CN(CC(=O)Nc2ccc3c(c2)Cc2cccc(-c4cc(=O)cc(N5CCOCC5)o4)c2S3)C[C@H](C)O1
[1]
  solubility kinetic: 46 µg/mL (≈ 84 µM)
[7]
  logD: 4.5

## C[C@@H]1CN(CCOc2ccc3c(c2)Cc2cccc(-c4cc(=O)cc(N5CCOCC5)o4)c2S3)C[C@H](C)O1
[1]
  solubility kinetic: 42.5 µg/mL (≈ 79.5 µM)

## C[C@@H](COc1ccc2c(c1)Cc1cccc(-c3cc(=O)cc(N4CCOCC4)o3)c1S2)N1CCOCC1
[1]
  solubility kinetic: 9 µg/mL (≈ 17.3 µM)

## O=C(CN1CCCC1)Nc1ccc2c(c1)Cc1cccc(-c3cc(=O)cc(N4CCOCC4)o3)c1S2
[1]
  solubility kinetic: 81 µg/mL (≈ 161 µM)

## C[C@H](O)COc1ccc2c(c1)Cc1cccc(-c3cc(=O)cc(N4CCOCC4)o3)c1S2
[1]
  solubility kinetic: 30 µg/mL (≈ 66.4 µM)

## C[C@@H](CN1CCOCC1)Oc1ccc2c(c1)Cc1cccc(-c3cc(=O)cc(N4CCOCC4)o3)c1S2
[1]
  solubility kinetic: 56 µg/mL (≈ 108 µM)

## CC(C)(O)C1CCN(CCOc2ccc3c(c2)Cc2cccc(-c4cc(=O)cc(N5CCOCC5)o4)c2S3)CC1
[2]
  AUC/dose: 120 nM·kg·h/mg
[3]
  Kp: 0.1
[1]
  solubility kinetic: 101 µg/mL (≈ 179 µM)
[4]
  AUC/dose: 950 nM·kg·h/mg
[5]
  Vd: 4.2 L/kg
[6]
  Kp uu: 0.05

## O=c1cc(-c2cccc3c2Sc2ccc(OCCN4CCC(F)(F)CC4)cc2C3)oc(N2CCOCC2)c1
[1]
  solubility kinetic: 3 µg/mL (≈ 5.55 µM)

## O=C(Nc1ccc2c(c1)Cc1cccc(-c3cc(=O)cc(N4CCOCC4)o3)c1S2)C1CC1
[1]
  solubility kinetic: 5 µg/mL (≈ 10.9 µM)

## O=c1cc(-c2cccc3c2Sc2ccc(OC4COC4)cc2C3)oc(N2CCOCC2)c1
[2]
  AUC/dose: 450 nM·kg·h/mg
[3]
  Kp: 0.2
[1]
  solubility kinetic: 25 µg/mL (≈ 55.6 µM)
[4]
  AUC/dose: 1900 nM·kg·h/mg
[5]
  Vd: 1.6 L/kg
[6]
  Kp uu: 0.07

## O=c1cc(-c2cccc3c2Sc2ccc(OCCN4CC(F)C4)cc2C3)oc(N2CCOCC2)c1
[1]
  solubility kinetic: 46 µg/mL (≈ 93 µM)

## C[C@H](CN1C[C@@H](C)O[C@@H](C)C1)Oc1ccc2c(c1)Cc1cccc(-c3cc(=O)cc(N4CCOCC4)o3)c1S2
[2]
  AUC/dose: 110 nM·kg·h/mg
[3]
  Kp: 0.1
[1]
  solubility kinetic: 30 µg/mL (≈ 54.7 µM)
[4]
  AUC/dose: 1100 nM·kg·h/mg
[5]
  Vd: 2.3 L/kg
[6]
  Kp uu: 0.03

## C[C@@H](CN1CCOCC12COC2)Oc1ccc2c(c1)Cc1cccc(-c3cc(=O)cc(N4CCOCC4)o3)c1S2
[1]
  solubility kinetic: 29 µg/mL (≈ 51.5 µM)
